Screens (PubChem)
SF1 activator = activators of human SF-1, primary screen, cell-based, CHO-K1, Gal4-SF-1 LBD, luciferase luminescence. AID 522, 2006. Steroidogenic factor 1 (Homo sapiens), Q13285. actives 1.9% (n = 65,000). activation, % at 10 µM. CHO-K1 Gal4-SF-1 LBD luciferase reporter; % increase over DMSO SF-1-specific signal;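 active means activation above the mean activation of all tested compounds plus 3 SD, cut at about 50% in these data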
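material = CHO-K1 cells with Gal4–hSF-1 LBD chimera plus Gal4-driven luciferase | compound = 10 µM single point, 1% DMSO | incubation = 20 h compound exposure at 37 °C after 1 h cell settling | measured by = SteadyLite luciferase luminescence | evaluation = percent activation relative to DMSO median and mock-transfected background | control set = DMSO negative control and −SF1 background wells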
BAP1 block = inhibitors of BAP1 deubiquitinase, primary screen, biochemical, Ub-AMC fluorescence, kinetic | recombinant BAP1, Ub-AMC hydrolysis fluorescence kinetic; active compounds read low | activity remaining (% of control), % at 20 µM | actives 0.48% (n = 72,000) | AID 436, 2006;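 active means activity remaining at or below 50% of control, provided the compound also passes the data quality filters; inactive means the rest, including low values that fail the filters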
RORa activator = activators of orphan receptor RORA, primary screen, cell-based, luminescence | Nuclear receptor ROR-alpha (Homo sapiens), P35398 | CHO-K1 Gal4-RORA LBD luciferase reporter; percent increase over mock-subtracted basal signal | activation, % at 10 µM | actives 1.5% (n = 65,000) | AID 560, 2006;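 active means activation above the mean of all tested compounds plus 3 SD, cut at about 49% in these data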
Target sequence (P35398 whole entry, looked up, the tested form may be a part): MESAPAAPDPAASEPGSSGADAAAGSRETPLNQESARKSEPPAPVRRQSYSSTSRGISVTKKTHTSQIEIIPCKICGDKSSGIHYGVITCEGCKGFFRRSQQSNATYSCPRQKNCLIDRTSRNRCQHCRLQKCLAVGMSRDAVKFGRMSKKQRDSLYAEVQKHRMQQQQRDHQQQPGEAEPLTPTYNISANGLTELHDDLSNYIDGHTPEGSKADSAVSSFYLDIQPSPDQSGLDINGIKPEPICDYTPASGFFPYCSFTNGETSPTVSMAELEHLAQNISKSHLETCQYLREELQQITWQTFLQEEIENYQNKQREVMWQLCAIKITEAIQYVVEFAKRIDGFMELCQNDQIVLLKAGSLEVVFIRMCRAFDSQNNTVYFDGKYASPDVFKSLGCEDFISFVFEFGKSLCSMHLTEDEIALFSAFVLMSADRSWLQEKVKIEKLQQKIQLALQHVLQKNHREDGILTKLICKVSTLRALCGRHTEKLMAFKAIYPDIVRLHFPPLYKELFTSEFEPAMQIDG
JNK3 inh = JNK3 kinase activity inhibitors, primary screen, biochemical, human, purified enzyme; actives 0.61% (n = 60,000); Mitogen-activated protein kinase 10 (Homo sapiens), P53779; inhibition, % at 8 µM; HTS; AID 746, 2007; in the data active means inhibition above about 17%
Ec RNAP inh = E. coli RNAP inhibitors, biochemical; DNA-directed RNA polymerase subunit beta (Escherichia coli (strain K12)), P0A8V2; E. coli RNA polymerase, fluorescence transcription assay; inhibition, %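 (tested at 10 µM)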; actives 0.2% (n = 62,000); AID 559, 2006; in the data active means inhibition above about 20%
Hits are given with their value; i = inactive; nt = no result shown; ! = not confirmed by another sample. A selection: hits, their analogues and other compounds. The true share with any hit is near 3.2%.

SMILES	SF1 activator	BAP1 block	RORa activator	JNK3 inh	Ec RNAP inh
COc1cccc(-c2nn(-c3ccccc3)cc2CO)c1	i	i	62.0	i	i
COc1ccc(CCNC(=O)CSc2nnc(CNc3ccc(Cl)cc3)o2)cc1OC	i	i	i	i	i
COc1ccc(-c2nn(-c3ccccc3)cc2CO)cc1OC	i	i	i	i	i
C=CCn1c(SCc2ccc(C#N)cc2)nnc1-c1cccc(OC)c1	i	i	i	i	i
CCCCn1cnc2c(cnn2-c2ccc(Cl)cc2)c1=O	64.8	i	i	i	i
COC(=O)c1c(-c2cccnc2)csc1NC(=O)c1cc(C)on1	79.7	i	56.8	i	i
CCCC(=O)Nc1nc2ccc(OCC)cc2s1	50.5	i	49.1	i	i
Oc1ccc(-c2nnc(-c3ccc(O)cc3)nn2)cc1	i	i	i	i	i
O=C(c1cc(-c2ccccc2)on1)N1CCCC1	56.7	i	i	i	i
Cc1cc(=O)[nH]c(=S)n1-c1ccccc1	i	i	i	i	i
O=C(NCC1CCCO1)c1ccc(N2CCCCC2)nc1 (stereo not drawn)	i	i	i	i	i
Cn1nc(-c2ccc(Cl)cc2)c2cc(C(=O)NCCCN3CCOCC3)sc21	i	i	i	i	i
CC(C)(C)OC(=O)N1CCNc2ccccc2C1	i	i	i	i	i
Cc1cccc(-n2ncc3c(NCc4cccnc4)ncnc32)c1	55.9	i	72.6	i	i
FC(F)(F)Oc1ccc(Nc2nc3ccccc3o2)cc1	i	i	70.6	i	i
COCCCNC(=O)c1cc2c(=O)n(C)c3ccccc3c2n1C	i	i	60	i	i
CCOC(=O)C1=C(c2ccccc2)Nc2ncnn2C1c1cccc(OC)c1OC (stereo not drawn)	i	i	i	i	i
Fc1cccc(Nc2ncnc3c2cnn3-c2ccccc2)c1	56.8	i	102.5	i	i
Cc1ccc(-n2ncc3c(NCc4ccccc4)ncnc32)cc1	62.5	i	60.9	i	i
O=C(Nc1cccc2nsnc12)c1cccs1	i	i	78.2!	i	i
COC(=O)Nc1ccc(S(=O)(=O)N2CCCc3ccccc32)cc1	i	i	53.4	i	i
O=C(O)c1ccc2c(c1)N(Cc1ccccc1)C(=O)c1ccccc1S2=O (stereo not drawn)	i	i	i	i	i
CCc1sc(NS(C)(=O)=O)nc1-c1ccccc1	i	i	i	i	i
COc1ccc(C(C)=O)cc1CN1C(=O)C(C)N(c2ccc(C)cc2)C1=O (stereo not drawn)	i	nt	i	nt	i
CCCCNC(=O)c1cc(-c2ccc(OC)c(OC)c2)on1	i	i	i	i	i
SMILES	SF1 activator	BAP1 block	RORa activator	JNK3 inh	Ec RNAP inh
O=C(c1cc(-c2ccc(Cl)c(Cl)c2)on1)N1CCCCC1	i	i	92.4	i	i
Cc1ccc(NC2=CC(=O)CC(c3ccco3)C2)c(N)c1 (stereo not drawn)	58	i	50	i	i
Cc1ccc2c(c1)CCCN2C(=O)c1cccs1	i	i	i	i	i
COc1ccc2c(Cl)c(C(N)=O)sc2c1	i	i	i	18.4	i
c1cncc(-c2csc(NCc3ccco3)n2)c1	nt	nt	nt	nt	i
C=CCNC(=O)c1cc(-c2ccc(Br)cc2)on1	i	i	61.1	i	i
Cc1ccc(NC(=O)c2c(C)nc(Nc3nc4ccccc4o3)nc2C)cc1	i	i	i	i	i
Cc1cn(S(=O)(=O)c2ccc(Br)c3ccccc23)cn1	i	i	i	40	i
CCN(CC)S(=O)(=O)c1ccc2nc(NC(=O)c3cccs3)sc2c1	i	nt	48.7	i	nt
COc1cccc(Cn2nnc(C(=O)Nc3ccc(C)cc3)c2N)c1	i	i	i	i	i
CCCOC(=O)c1sc2nc3c(cc2c1N)C(=O)CCC3	60.5	i	i	i	i
Cc1ccnc(NC(=O)CSc2cc(=O)n(C)c3ccccc23)c1	i	i	i	25.7	i
COc1ccc(-c2csc(NCc3ccco3)n2)cc1C	80.0	i	49.1	i	i
COc1ccc2nc(N3CCCC3)c(C#N)cc2c1	i	i	i	i	i
Cc1nnc(SCc2ccc(CC(=O)O)cc2)o1	i	i	i	i	i
Cc1ccc(C2/C(=C(\O)c3cnn(-c4ccccc4)c3C)C(=O)C(=O)N2CCN(C)C)o1 (stereo not drawn)	52.7	i	i	i	i
Cn1c(NC(=O)CCC2CCCCC2)cc(=O)n(C)c1=O	91.6	i	i	i	i
CCOC(=O)CC(=O)CSc1nc2ccc(C)cc2cc1C#N	71.7	nt	i	i	i
CCOC(=O)c1c(NC(=O)CSc2nnnn2-c2ccc3c(c2)OCCO3)sc(C)c1C	i	i	i	i	i
Nc1ccccc1NC1=CC(=O)CC(c2ccco2)C1 (stereo not drawn)	i	i	i	i	i
COc1ccc2nc(N3CCCCC3)c(C#N)cc2c1	50.0	i	i	i	i
c1ccc(Nc2ncnc3c2cnn3-c2ccccc2)cc1	nt	i	nt	nt	nt
COC(=O)c1ccccc1NC(=O)NCc1cccnc1	i	i	i	24.5	i
CCCCNC(=O)c1cc(-c2ccc(F)cc2)on1	i	i	72.5	i	i
N#CCCCSc1nnc(-c2ccccn2)o1	i	i	i	i	i
SMILES	SF1 activator	BAP1 block	RORa activator	JNK3 inh	Ec RNAP inh
O=C(CNC(=O)c1ccc(Br)o1)Nc1cccc(-c2cnc3ccccc3n2)c1	i	nt	i	20	i
Clc1ccc2nc(N3CCCCC3)[nH]c2c1	i	i	i	i	i
Cn1c(SC/C=C/c2ccccc2)nnc1-c1cnccn1	i	i	i	i	i
Cc1ccc(N2C(=O)c3ccc(N)cc3C2=O)cc1C	64	nt	107	i	i
CCc1nc(SCC(=O)N2CCCC2)c2ccccc2n1	i	i	i	i	i
Cn1c(SCc2ccccc2)nnc1-c1ccc2c(c1)OCO2	i	i	54.9	i	i
COC(=O)CSc1nc2cc(C)ccc2cc1C#N	100.0	i	i	i	i
S=C(c1ccc(-c2ccccc2Cl)o1)N1CCOCC1	i	i	54.3	i	i
C=CCNc1ncnc2c1cnn2-c1cccc(C)c1	i	i	54.7	i	i
CCC(=O)Nc1ccc2nc(C3CC3)n(Cc3ccccc3)c(=O)c2c1	63	i	i	i	i
Cc1oc2ccc(OCC(N)=O)cc2c1C(=O)OC(C)C	i	i	i	31.6	i
Cc1ccc(C)c(-n2cc(-c3ccccc3)[nH]c2=S)c1	nt	i	nt	nt	nt
Cn1nnnc1SCC(=O)Nc1ccccc1N1CCOCC1	i	i	i	i	i
Cc1ncsc1CCSc1nc2ccccc2c(=O)n1C	i	i	i	i	nt
CC(C(=O)NCc1cccs1)n1cccc1 (stereo not drawn)	i	i	i	i	i
O=C(NCCN1CCOCC1)c1cc(-c2ccc(Br)cc2)on1	i	i	i	i	i
Cc1ccc(NC(=O)Cn2cnc3c(cnn3C(C)(C)C)c2=O)cc1	i	i	i	i	22.0
CN1CCN(c2nc(N3CCN(c4ccccc4)CC3)ncc2F)CC1	i	i	i	i	i
